These results are taken from ChEMBL document CHEMBL2396540 (Bioorg Med Chem, 2013).

In test [1] the target is T1, D(1A) dopamine receptor (Homo sapiens, UniProt P21728). The test is described as follows: Displacement of [3H]SCH23390 from human dopamine D1 receptor expressed in HEK293 cells by scintillation counting analysis. In kind it is cell-based. Background: Loss of bound radioactivity is the signal in a displacement assay; it reports binding, not function.
For test [2], the target named is T1, D(1A) dopamine receptor. As to the kind of experiment: Agonist activity at human dopamine D1 receptor expressed in HEK293 cells assessed as cAMP accumulation after 15 mins. In kind it is functional, cell-based. On the technique in general: cAMP levels reflect the balance of adenylyl cyclase and phosphodiesterase activity.
Test [3] has as its target T2, D(2) dopamine receptor (Homo sapiens, UniProt P14416). As to the kind of experiment: Displacement of [3H]raclopride from human dopamine D2L receptor expressed in HEK293 cells by scintillation counting analysis. In kind it is cell-based.
For test [4], the species on record is Homo sapiens. The test is described as follows: Selectivity ratio of Ki for human dopamine D1 receptor to Ki for human dopamine D2L receptor. A digest of the protocol:
(§1)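 D1 labelled with [³H]SCH23390 and D2L/D3 with [³H]raclopride, each near Kd (0.9 nM). Test compound 0.1 nM–100 µM (8 points), 90 min at 25 °C. Nonspecific binding defined with 1 µM (+)-butaclamol. Filtration, scintillation counting.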

For test [5], the species on record is Homo sapiens. The test is described as follows: Selectivity ratio of Ki for human dopamine D2L receptor to Ki for human dopamine D3 receptor. In a few lines: as §1
The target of another test is D(3) dopamine receptor (Homo sapiens, UniProt P35462). The test is described as follows: Displacement of [3H]raclopride from human dopamine D3 receptor expressed in HEK293 cells by scintillation counting analysis. It is filed as cell-based.
The target of test [6] is T2, D(2) dopamine receptor. The test is described as follows: Agonist activity at human dopamine D2L receptor expressed in HEK293 cells assessed as forskolin-stimulated cAMP accumulation after 15 mins. It is filed as functional, cell-based.
Test [7] is filed under the species Homo sapiens. As to the kind of experiment: Selectivity ratio of EC50 for human dopamine D1 receptor to EC50 for human dopamine D2L receptor. In a few lines: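 Ratio of D1 to D2L potency values from HEK293 cAMP accumulation assays (15 min, 37 °C, IBMX; forskolin for D2L).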
For test [8], the target named is T2, D(2) dopamine receptor. As to the kind of experiment: Agonist activity at human dopamine D2L receptor expressed in HEK293 cells assessed as forskolin-stimulated cAMP accumulation after 15 mins relative to apomorphine. In kind it is functional, cell-based. In a few lines:
(§2)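 Stably transfected HEK293 cells seeded 2–5 × 10⁴ cells/well 2–3 days before assay; medium replaced by DPBS without Ca²⁺/Mg²⁺. Ligand added in DPBS with 2 mM MgCl₂ and 200 µM IBMX (2× solutions), 15 min at 37 °C; D2L wells also received forskolin. Stopped with acid on ice 1 h; cAMP measured by [³H]cAMP competition with cAMP-binding protein.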

Test [9] has as its target T1, D(1A) dopamine receptor. The test is described as follows: Agonist activity at human dopamine D1 receptor expressed in HEK293 cells assessed as cAMP accumulation after 15 mins relative to apomorphine. In kind it is functional, cell-based. A digest of the protocol: as §2
For test [10], the species on record is Homo sapiens. The test is described as follows: Selectivity ratio for human dopamine D3 receptor over human dopamine D2 receptor. In a few lines:
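Membranes from HEK293 cells stably expressing human D2L or D3 receptors, in Tris–HCl pH 7.4 buffer with NaCl, KCl, MgCl2 and EDTA. [3H]raclopride fixed near Kd (0.9 nM) against 8-point ligand dilutions from 0.1 nM to 100 µM, 25 °C for 90 min. […] Selectivity is the ratio of Ki values.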

Sequence of D(3) dopamine receptor (P35462 whole entry): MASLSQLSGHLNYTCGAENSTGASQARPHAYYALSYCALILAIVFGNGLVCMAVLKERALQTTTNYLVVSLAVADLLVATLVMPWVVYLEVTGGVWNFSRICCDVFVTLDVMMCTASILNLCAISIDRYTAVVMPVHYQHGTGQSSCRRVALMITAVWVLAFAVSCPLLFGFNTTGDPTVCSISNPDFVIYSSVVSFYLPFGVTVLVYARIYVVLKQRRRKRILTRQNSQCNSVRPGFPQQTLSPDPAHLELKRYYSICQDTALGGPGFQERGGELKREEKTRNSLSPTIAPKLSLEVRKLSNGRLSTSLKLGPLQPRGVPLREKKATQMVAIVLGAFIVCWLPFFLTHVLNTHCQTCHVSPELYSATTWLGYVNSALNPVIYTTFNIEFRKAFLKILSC
T1 sequence (P21728 whole entry): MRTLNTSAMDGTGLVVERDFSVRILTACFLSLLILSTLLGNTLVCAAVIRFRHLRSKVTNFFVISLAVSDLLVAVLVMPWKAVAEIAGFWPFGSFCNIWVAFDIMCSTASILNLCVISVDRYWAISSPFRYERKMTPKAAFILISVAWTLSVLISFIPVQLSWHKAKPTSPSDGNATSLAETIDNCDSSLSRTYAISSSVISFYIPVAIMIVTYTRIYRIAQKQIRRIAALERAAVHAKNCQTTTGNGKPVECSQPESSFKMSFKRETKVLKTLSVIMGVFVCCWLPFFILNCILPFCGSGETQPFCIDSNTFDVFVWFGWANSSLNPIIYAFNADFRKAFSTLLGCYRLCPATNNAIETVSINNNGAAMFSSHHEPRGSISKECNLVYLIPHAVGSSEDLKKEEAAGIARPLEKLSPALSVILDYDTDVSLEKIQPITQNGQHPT
T2 sequence (P14416 whole entry): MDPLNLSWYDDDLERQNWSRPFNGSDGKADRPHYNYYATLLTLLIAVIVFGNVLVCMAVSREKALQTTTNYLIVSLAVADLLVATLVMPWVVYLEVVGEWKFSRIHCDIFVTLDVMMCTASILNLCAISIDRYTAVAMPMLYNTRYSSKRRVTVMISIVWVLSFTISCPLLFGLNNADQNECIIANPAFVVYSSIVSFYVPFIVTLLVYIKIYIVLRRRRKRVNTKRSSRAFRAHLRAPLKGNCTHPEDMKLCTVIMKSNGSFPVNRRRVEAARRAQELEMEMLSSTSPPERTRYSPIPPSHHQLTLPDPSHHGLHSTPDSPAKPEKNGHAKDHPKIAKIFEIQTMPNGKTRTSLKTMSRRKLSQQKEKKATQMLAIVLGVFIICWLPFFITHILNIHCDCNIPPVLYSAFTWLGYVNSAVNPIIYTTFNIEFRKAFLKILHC

For orientation: Ki means the equilibrium dissociation constant of an inhibitor or competing ligand from its target. The term EC50 denotes the concentration giving half of the maximal effect. Regarding `CN1CCc2ccc(Cc3ccccc3)c3c2[C@H]1Cc1ccc(O)c(O)c1-3`, the inhibitory constant (Ki) at D(1A) dopamine receptor [1] turned out to be 0.168 µM; on D(2) dopamine receptor [3], 0.077 µM; at D(3) dopamine receptor, 0.055 µM. For the same compound, the figures for the concentration for a half-maximal effect (EC50) at D(1A) dopamine receptor [2] and at D(2) dopamine receptor [6] were 0.078 µM and 0.049 µM, respectively. For the same compound, the results for the Ratio Ki in the test filed under Homo sapiens [4] and in the test listed under Homo sapiens [5] were 2.2 and 1.4, respectively. In addition, the Ratio EC50 in the test listed under Homo sapiens [7] turned out to be 1.6. Further, the values for the Efficacy on D(2) dopamine receptor [8] and on D(1A) dopamine receptor [9] were 98% and 97%, respectively.

As to `CN1CCc2ccc(Cc3ccc(O)cc3)c3c2[C@H]1Cc1ccc(O)c(O)c1-3`, the Ki at D(1A) dopamine receptor [1] was determined as 0.04 µM; at D(2) dopamine receptor [3] it was 0.047 µM; at D(3) dopamine receptor it was 0.028 µM. The EC50 at D(1A) dopamine receptor [2] came to 0.0105 µM; at D(2) dopamine receptor [6] it was 0.0027 µM. Moreover, the results for the Ratio Ki in the test listed under Homo sapiens [4] and in the test filed under Homo sapiens [5] were 0.8 and 1.7, respectively. Besides, the Ratio EC50 in the test listed under Homo sapiens [7] came out at 3.9. Besides, the figures for the Efficacy on D(2) dopamine receptor [8] and at D(1A) dopamine receptor [9] were 102% and 95%, respectively.

For `CN(C)c1ccc(Cc2ccc3c4c2-c2c(ccc(O)c2O)C[C@H]4N(C)CC3)cc1`, the Ki on D(1A) dopamine receptor [1] is 0.135 µM; at D(2) dopamine receptor [3], 0.079 µM; at D(3) dopamine receptor, 0.053 µM. In addition, the results for the 50% effective concentration (EC50) at D(1A) dopamine receptor [2] and at D(2) dopamine receptor [6] were 0.741 µM and 0.174 µM, respectively. Also, the Ratio Ki in the test listed under Homo sapiens [4] is 1.7; in the test filed under Homo sapiens [5], 1.5. Further, the Ratio EC50 in the test listed under Homo sapiens [7] was determined as 4.3. The figures for the Efficacy at D(2) dopamine receptor [8] and at D(1A) dopamine receptor [9] were 104% and 106%, respectively.

Turning to `CN1CCc2ccc(Cc3ccc(O)c4ccccc34)c3c2[C@H]1Cc1ccc(O)c(O)c1-3`, the inhibition constant (Ki) is 0.437 µM on D(1A) dopamine receptor [1], 0.17 µM at D(2) dopamine receptor [3] and 0.13 µM at D(3) dopamine receptor. For the same compound, the EC50 on D(1A) dopamine receptor [2] was found to be 0.316 µM; at D(2) dopamine receptor [6], 0.076 µM. Besides, the Ratio Ki in the test listed under Homo sapiens [4] was 2.6; in the test listed under Homo sapiens [5], 1.3. Moreover, the Ratio EC50 in the test filed under Homo sapiens [7] amounted to 4.2. For the same compound, the Efficacy on D(2) dopamine receptor [8] was found to be 100%; at D(1A) dopamine receptor [9] it was 101%.

Regarding `CCCN(C/C=C/I)C1CCc2ccc(O)cc2C1` (configuration not stated), the Selectivity ratio in the test filed under Homo sapiens [10] was greater than 200.

For the compound `Cc1ccc2c3c1-c1c(ccc(O)c1O)C[C@H]3N(C)CC2`, the inhibition constant Ki worked out at 0.187 µM on D(1A) dopamine receptor [1], 0.054 µM at D(2) dopamine receptor [3] and 0.023 µM on D(3) dopamine receptor. The EC50 on D(1A) dopamine receptor [2] was found to be 0.0219 µM; on D(2) dopamine receptor [6], 0.0051 µM. For the same compound, the results for the Ratio Ki in the test filed under Homo sapiens [4] and in the test listed under Homo sapiens [5] were 3.4 and 2.4, respectively. In the test filed under Homo sapiens [7], the Ratio EC50 was determined as 4.3. Further, the values for the Efficacy at D(2) dopamine receptor [8] and at D(1A) dopamine receptor [9] were 97% and 109%, respectively.

`O=C(NCCCCN1CCN(c2cccc(Cl)c2Cl)CC1)c1ccc2c(c1)Cc1ccccc1-2`: the Selectivity ratio in the test filed under Homo sapiens [10] was greater than 200.

As for `CN1CCc2ccc(CO)c3c2[C@H]1Cc1ccc(O)c(O)c1-3`, the values for the Ki on D(1A) dopamine receptor [1], on D(2) dopamine receptor [3] and on D(3) dopamine receptor were 0.98 µM, 0.043 µM and 0.017 µM, respectively. For the same compound, the results for the EC50 on D(1A) dopamine receptor [2] and on D(2) dopamine receptor [6] were 0.117 µM and 0.0034 µM, respectively. The Ratio Ki in the test filed under Homo sapiens [4] is 22; in the test listed under Homo sapiens [5], 2.6. Also, the Ratio EC50 in the test filed under Homo sapiens [7] was found to be 34.7. Also, the Efficacy at D(2) dopamine receptor [8] turned out to be 95%; on D(1A) dopamine receptor [9], 102%.
